Results gathered from unrelated publications.
Matrix: Caco-2

CC(C)C[C@H](NC(=O)[C@@H]1COCCCCCC(=O)NCC(=O)N2CCC[C@H]2C(=O)N1)C(=O)[C@@]1(C)CO1
Papp A→B (10 µM; 2 h; pH 7.4): 0.454 ×10⁻⁶ cm/s

CCCCC(CC)CNC(=N)NC(=N)NCCCCCCNC(=N)NC(=N)NCC(CC)CCCC (stereo not shown)
Papp B→A (5 µM; 2 h): 0.37 ×10⁻⁶ cm/s

O=C(O)c1cn(-c2ccc(-c3ccc(C(=O)N4CCNCC4)cc3)cc2)cc(O)c1=O
Papp A→B: 0.2 ×10⁻⁶ cm/s

Cc1c(C(=O)O)ccc2c3n(nc12)[C@@H]1[C@H](C3)N(CC2CC2)[C@@]2(C(=O)Nc3cc(Cl)ccc32)[C@H]1c1cccc(Cl)c1F
Papp A→B: 84 ×10⁻⁶ cm/s

C[C@H]1O[C@@H](O[C@H]2[C@@H](O)C[C@H](O[C@H]3[C@@H](O)C[C@H](O[C@H]4CC[C@@]5(C)[C@H](CC[C@@H]6[C@@H]5C[C@@H](O)[C@]5(C)[C@@H](C7=CC(=O)OC7)CC[C@]65O)C4)O[C@@H]3C)O[C@@H]2C)C[C@H](O)[C@@H]1O
Papp A→B (5 µM; 2 h): 0.27 ×10⁻⁶ cm/s

N#Cc1cc(-c2ccc(C(=O)N3CCNCC3)cc2)ccc1-n1cc(O)c(=O)c(C(=O)O)c1
Papp A→B: 0.3 ×10⁻⁶ cm/s

CCn1cc(C2CC2)c2c(Cc3ccc(C(F)(F)F)nc3)n(C)nc2c1=O
Papp A→B: 38.7 ×10⁻⁶ cm/s

Cc1c(N(C)C)ccc2cc(C(=O)NS(=O)(=O)c3ccccc3-c3ccccc3)oc12
Papp B→A (2 µM; 2 h; pH 7.2): 14.3 ×10⁻⁶ cm/s

N#C[C@@]12C[C@@H]1[C@@H](n1cnc3c(N[C@@H](C4CCC4)C4CC4)nc(I)nc31)[C@H](O)[C@@H]2O
Papp A→B: 5.97 ×10⁻⁶ cm/s

Cn1nc2c(=O)n(C3CC3)ncc2c1[C@](O)(c1cnc(C(F)(F)F)c(Cl)c1)C(F)(F)F
Papp A→B: 43.4 ×10⁻⁶ cm/s
